According to ChEMBL document CHEMBL3864175, “Sulfonamides as Selective NaV1.7 Inhibitors: Optimizing Potency and Pharmacokinetics to Enable in Vivo Target Engagement” (ACS Med Chem Lett, 2016):

How the values were obtained:
[1] = biological target: Sodium channel protein type 2 subunit alpha (Homo sapiens, UniProt Q99250); experiment: Inhibition of 20% inactivated human Nav1.2 expressed in CHO cells assessed as inhibition of peak inward current by whole cell patch clamp method; format: cell-based
[2] = biological target: T1, Sodium channel protein type 9 subunit alpha (Homo sapiens, UniProt Q15858); experiment: Inhibition of human Nav1.7 in closed state expressed in HEK293 cells assessed as inhibition of sodium current at holding potential of -140 mV measured for 3 to 5 mins by whole cell voltage clamp method; format: cell-based
How it was run: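 Closed-state (fully non-inactivated) protocol: inhibition was measured with cells held at −140 mV, for comparison with protocols using inactivating depolarizations.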

[3] = biological target: T2, Sodium channel protein type 9 subunit alpha (Mus musculus, UniProt Q62205); experiment: Inhibition of 20% inactivated Nav1.7 in C57BL/6 mouse DRG neurons assessed as inhibition of sodium currents in presence of TTX by whole cell patch clamp assay
How it was run: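 Electrophysiology of TTX-sensitive sodium channels recorded from the cell bodies of sensory neurons freshly dissociated from mouse dorsal root ganglia.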

[4] = Volume of distribution at steady state in rat at 0.5 mg/kg, iv by LC-MS/MS analysis; format: ADME, organism-based; details: in vivo, read-out: Vdss
How it was run: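 Male rats, n = 2 per group, dosed intravenously at 0.5 mg/kg as a solution in 100% DMSO. Unbound clearance is derived from total clearance.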

[5] = Cmax in rat at 10 mg/kg, po by LC-MS/MS analysis; format: ADME, organism-based; set-up: dose 10 mg/kg, route oral; details: in vivo
How it was run: (§1)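 Rats dosed orally at 10 mg/kg as a solution in 30% HPBCD/70% water, brought to pH 10 with KOH.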

[6] = Unbound plasma concentration in histamine induced C57BL/6 mouse model of scratching at 60 mg/kg, po pretreated for 120 mins followed by histamine-challenge measured after 30 mins; format: ADME, organism-based; details: in vivo, 0.5 h
How it was run: (§2)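 Male C57BL/6 mice dosed orally 120 min before intradermal histamine. Scratching bouts counted over 30 min and compared with vehicle by one-way ANOVA with Dunnett's test. Total and unbound plasma levels taken 30 min after histamine.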

[7] = Oral bioavailability in rat at 10 mg/kg by LC-MS/MS analysis; format: ADME, organism-based; details: in vivo; how it was run: as §1
[8] = Unbound plasma concentration in histamine induced C57BL/6 mouse model of scratching at 20 mg/kg, po pretreated for 120 mins followed by histamine-challenge measured after 30 mins; format: ADME, organism-based; details: in vivo, 0.5 h; how it was run: as §2
[9] = biological target: T3, Sodium channel protein type 5 subunit alpha (Homo sapiens, UniProt Q14524); experiment: Inhibition of 20% inactivated human Nav1.5 expressed in HEK293 cells assessed as inhibition of peak inward current by whole cell patch clamp method; format: cell-based
[10] = Ratio of drug level in brain to plasma in C57BL/6 mouse; format: ADME; details: read-out: BPR
[11] = Fraction unbound in dog plasma at 5 uM by LC-MS/MS analysis; format: ADME, cell-free, Canis lupus familiaris
[12] = biological target: Sodium channel protein type 1 subunit alpha (Homo sapiens, UniProt P35498); experiment: Inhibition of 20% inactivated human Nav1.1 expressed in HEK293 cells assessed as inhibition of peak inward current by whole cell patch clamp method; format: cell-based
[13] = Fraction unbound in rat plasma at 5 uM measured after 45 mins by LC-MS/MS analysis; format: ADME, cell-free
[14] = Total plasma concentration in histamine induced C57BL/6 mouse model of scratching at 20 mg/kg, po pretreated for 120 mins followed by histamine-challenge measured after 30 mins; format: ADME, organism-based; how it was run: as §2
[15] = Drug excretion in bile duct cannulated Sprague-Dawley rat bile assessed as parent compound at 1 mg/kg, iv administered through catheter measured up to 24 hrs by LC-MS/MS analysis; format: ADME, organism-based; details: read-out: Drug excretion
[16] = Clearance in dog at 0.5 mg/kg, iv by LC-MS/MS analysis; format: ADME, organism-based, Canis lupus familiaris; details: in vivo
[17] = Selectivity index, ratio of IC50 for human Nav1.5 expressed in HEK293 cells to IC50 for human Nav 1.7 expressed in HEK293 cells
[18] = Drug excretion in bile duct cannulated Sprague-Dawley rat feces assessed as parent compound at 1 mg/kg, iv administered through catheter measured up to 24 hrs by LC-MS/MS analysis; format: ADME, organism-based; details: faeces, read-out: Drug excretion
[19] = Unbound clearance in dog at 0.5 mg/kg, iv by LC-MS/MS analysis; format: ADME, organism-based, Canis lupus familiaris; details: in vivo
How it was run: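 Dogs dosed intravenously at 0.5 mg/kg in 30% HPBCD/70% water, brought to pH 10 with KOH.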

[20] = biological target: Sodium channel protein type 8 subunit alpha (Homo sapiens, UniProt Q9UQD0); experiment: Inhibition of 20% inactivated human Nav1.6 expressed in HEK293 cells assessed as inhibition of peak inward current by whole cell patch clamp method; format: cell-based
[21] = Tmax in dog at 1.7 mg/kg, po by LC-MS/MS analysis; format: ADME, organism-based, Canis lupus familiaris; details: in vivo
How it was run: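 Dogs given a 1.7 mg/kg oral dose as a solution in 30% HPBCD/70% water/KOH at pH = 10; plasma parameters derived from this oral dosing, with the iv dose at 0.5 mg/kg in the same vehicle.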

[22] = biological target: T2, Sodium channel protein type 9 subunit alpha; experiment: Inhibition of 20% inactivated mouse Nav1.7 expressed in HEK293 cells assessed as inhibition of sodium current measured for 3 to 5 mins by whole cell voltage clamp method; format: cell-based
How it was run: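 Mouse NaV1.7 was stably transfected into HEK293 cells. Block was measured with cells depolarized to a voltage that gave 20% channel inactivation.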

[23] = biological target: T3, Sodium channel protein type 5 subunit alpha; experiment: Inhibition of human Nav1.5 expressed in HEK293 cells assessed as inhibition of sodium current at holding potential of -125 mV measured for 3 to 5 mins by whole cell voltage clamp method; format: cell-based
[24] = test system: Mus musculus; experiment: Toxicity in C57BL/6 mouse assessed as reduction in locomotor activity at 5 to 60 mg/kg, po measured after 4 hrs by open field movement assay; format: organism-based; details: in vivo
[25] = Unbound plasma concentration in histamine induced C57BL/6 mouse model of scratching at 5 mg/kg, po pretreated for 120 mins followed by histamine-challenge measured after 30 mins; format: ADME, organism-based; details: in vivo, 0.5 h; how it was run: as §2
[26] = biological target: T1, Sodium channel protein type 9 subunit alpha; experiment: Inhibition of human Nav1.7 expressed in HEK293 cells assessed as inhibition of sodium current at holding potential of -125 mV measured for 3 to 5 mins by whole cell voltage clamp method; format: cell-based
[27] = biological target: T1, Sodium channel protein type 9 subunit alpha; experiment: Inhibition of human Nav1.7 expressed in HEK293 cells assessed as inhibition of sodium current at holding potential of -60 mV measured for 3 to 5 mins by whole cell voltage clamp method; format: cell-based
[28] = Inhibition of 20% inactivated dog Nav1.7 expressed in HEK293T cells assessed as inhibition of sodium current measured for 3 to 5 mins by whole cell voltage clamp method; format: cell-based; details: HEK-293T
How it was run: (§3)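 Electrophysiological block was measured with cells depolarized to a voltage that gave 20% channel inactivation, as opposed to a fully non-inactivated (closed) holding condition.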

[29] = Inhibition of 20% inactivated cynomolgus monkey Nav1.7 expressed in HEK293T cells assessed as inhibition of sodium current measured for 3 to 5 mins by whole cell voltage clamp method; format: cell-based; details: Macaca fascicularis, HEK-293T; how it was run: as §3
[30] = Total plasma concentration in histamine induced C57BL/6 mouse model of scratching at 60 mg/kg, po pretreated for 120 mins followed by histamine-challenge measured after 30 mins; format: ADME, organism-based; how it was run: as §2
[31] = Total plasma concentration in histamine induced C57BL/6 mouse model of scratching at 5 mg/kg, po pretreated for 120 mins followed by histamine-challenge measured after 30 mins; format: ADME, organism-based; how it was run: as §2

T1 sequence (Q15858 whole entry): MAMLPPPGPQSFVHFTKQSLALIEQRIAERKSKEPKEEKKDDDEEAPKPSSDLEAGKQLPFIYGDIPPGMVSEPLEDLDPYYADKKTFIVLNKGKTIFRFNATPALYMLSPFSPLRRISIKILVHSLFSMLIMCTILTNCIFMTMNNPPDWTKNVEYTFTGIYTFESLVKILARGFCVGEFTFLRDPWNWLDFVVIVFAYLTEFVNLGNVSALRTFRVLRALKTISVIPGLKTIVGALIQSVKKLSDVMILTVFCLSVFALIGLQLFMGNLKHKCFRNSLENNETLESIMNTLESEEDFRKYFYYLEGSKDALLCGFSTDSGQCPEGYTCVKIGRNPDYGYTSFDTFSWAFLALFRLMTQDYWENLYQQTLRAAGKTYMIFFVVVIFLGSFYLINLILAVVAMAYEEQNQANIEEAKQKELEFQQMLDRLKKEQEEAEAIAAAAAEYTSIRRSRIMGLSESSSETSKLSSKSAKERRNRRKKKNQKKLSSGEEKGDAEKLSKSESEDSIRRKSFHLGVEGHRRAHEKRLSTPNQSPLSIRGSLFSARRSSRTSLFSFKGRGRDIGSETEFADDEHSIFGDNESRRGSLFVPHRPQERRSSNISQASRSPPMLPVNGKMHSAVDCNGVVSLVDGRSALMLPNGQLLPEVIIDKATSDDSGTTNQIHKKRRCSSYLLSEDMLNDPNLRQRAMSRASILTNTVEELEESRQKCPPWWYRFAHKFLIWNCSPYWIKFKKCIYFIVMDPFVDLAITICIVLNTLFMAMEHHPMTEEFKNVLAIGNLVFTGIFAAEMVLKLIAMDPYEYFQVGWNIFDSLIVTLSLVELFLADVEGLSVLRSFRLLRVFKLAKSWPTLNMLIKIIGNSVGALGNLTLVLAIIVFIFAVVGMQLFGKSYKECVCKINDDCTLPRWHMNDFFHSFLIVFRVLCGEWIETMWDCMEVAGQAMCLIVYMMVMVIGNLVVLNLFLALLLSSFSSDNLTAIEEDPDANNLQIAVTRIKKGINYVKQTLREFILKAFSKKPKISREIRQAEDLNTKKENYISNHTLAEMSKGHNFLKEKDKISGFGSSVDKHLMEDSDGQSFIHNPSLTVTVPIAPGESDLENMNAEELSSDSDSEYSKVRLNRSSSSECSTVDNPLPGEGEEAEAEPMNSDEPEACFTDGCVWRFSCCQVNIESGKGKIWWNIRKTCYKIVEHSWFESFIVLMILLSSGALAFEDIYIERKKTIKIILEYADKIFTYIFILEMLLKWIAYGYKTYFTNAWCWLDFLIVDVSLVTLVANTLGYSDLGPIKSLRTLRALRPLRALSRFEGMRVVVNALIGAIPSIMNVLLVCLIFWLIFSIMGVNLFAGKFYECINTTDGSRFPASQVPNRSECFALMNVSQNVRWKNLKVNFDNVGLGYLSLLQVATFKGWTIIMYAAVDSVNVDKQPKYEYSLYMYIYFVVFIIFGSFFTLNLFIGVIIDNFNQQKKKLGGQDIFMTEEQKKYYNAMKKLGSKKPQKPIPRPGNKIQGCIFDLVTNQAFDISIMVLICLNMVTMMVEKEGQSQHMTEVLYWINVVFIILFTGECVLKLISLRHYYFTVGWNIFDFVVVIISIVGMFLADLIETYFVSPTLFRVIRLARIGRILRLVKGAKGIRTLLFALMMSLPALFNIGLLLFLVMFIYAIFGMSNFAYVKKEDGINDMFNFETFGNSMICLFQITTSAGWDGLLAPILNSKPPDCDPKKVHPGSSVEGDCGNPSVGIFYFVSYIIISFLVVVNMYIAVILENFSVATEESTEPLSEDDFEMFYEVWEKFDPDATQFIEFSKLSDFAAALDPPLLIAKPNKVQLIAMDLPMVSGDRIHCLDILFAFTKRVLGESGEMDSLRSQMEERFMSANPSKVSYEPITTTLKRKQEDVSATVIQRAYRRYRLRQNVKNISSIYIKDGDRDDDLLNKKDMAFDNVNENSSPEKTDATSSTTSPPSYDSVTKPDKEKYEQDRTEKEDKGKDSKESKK
T2 sequence (Q62205 whole entry): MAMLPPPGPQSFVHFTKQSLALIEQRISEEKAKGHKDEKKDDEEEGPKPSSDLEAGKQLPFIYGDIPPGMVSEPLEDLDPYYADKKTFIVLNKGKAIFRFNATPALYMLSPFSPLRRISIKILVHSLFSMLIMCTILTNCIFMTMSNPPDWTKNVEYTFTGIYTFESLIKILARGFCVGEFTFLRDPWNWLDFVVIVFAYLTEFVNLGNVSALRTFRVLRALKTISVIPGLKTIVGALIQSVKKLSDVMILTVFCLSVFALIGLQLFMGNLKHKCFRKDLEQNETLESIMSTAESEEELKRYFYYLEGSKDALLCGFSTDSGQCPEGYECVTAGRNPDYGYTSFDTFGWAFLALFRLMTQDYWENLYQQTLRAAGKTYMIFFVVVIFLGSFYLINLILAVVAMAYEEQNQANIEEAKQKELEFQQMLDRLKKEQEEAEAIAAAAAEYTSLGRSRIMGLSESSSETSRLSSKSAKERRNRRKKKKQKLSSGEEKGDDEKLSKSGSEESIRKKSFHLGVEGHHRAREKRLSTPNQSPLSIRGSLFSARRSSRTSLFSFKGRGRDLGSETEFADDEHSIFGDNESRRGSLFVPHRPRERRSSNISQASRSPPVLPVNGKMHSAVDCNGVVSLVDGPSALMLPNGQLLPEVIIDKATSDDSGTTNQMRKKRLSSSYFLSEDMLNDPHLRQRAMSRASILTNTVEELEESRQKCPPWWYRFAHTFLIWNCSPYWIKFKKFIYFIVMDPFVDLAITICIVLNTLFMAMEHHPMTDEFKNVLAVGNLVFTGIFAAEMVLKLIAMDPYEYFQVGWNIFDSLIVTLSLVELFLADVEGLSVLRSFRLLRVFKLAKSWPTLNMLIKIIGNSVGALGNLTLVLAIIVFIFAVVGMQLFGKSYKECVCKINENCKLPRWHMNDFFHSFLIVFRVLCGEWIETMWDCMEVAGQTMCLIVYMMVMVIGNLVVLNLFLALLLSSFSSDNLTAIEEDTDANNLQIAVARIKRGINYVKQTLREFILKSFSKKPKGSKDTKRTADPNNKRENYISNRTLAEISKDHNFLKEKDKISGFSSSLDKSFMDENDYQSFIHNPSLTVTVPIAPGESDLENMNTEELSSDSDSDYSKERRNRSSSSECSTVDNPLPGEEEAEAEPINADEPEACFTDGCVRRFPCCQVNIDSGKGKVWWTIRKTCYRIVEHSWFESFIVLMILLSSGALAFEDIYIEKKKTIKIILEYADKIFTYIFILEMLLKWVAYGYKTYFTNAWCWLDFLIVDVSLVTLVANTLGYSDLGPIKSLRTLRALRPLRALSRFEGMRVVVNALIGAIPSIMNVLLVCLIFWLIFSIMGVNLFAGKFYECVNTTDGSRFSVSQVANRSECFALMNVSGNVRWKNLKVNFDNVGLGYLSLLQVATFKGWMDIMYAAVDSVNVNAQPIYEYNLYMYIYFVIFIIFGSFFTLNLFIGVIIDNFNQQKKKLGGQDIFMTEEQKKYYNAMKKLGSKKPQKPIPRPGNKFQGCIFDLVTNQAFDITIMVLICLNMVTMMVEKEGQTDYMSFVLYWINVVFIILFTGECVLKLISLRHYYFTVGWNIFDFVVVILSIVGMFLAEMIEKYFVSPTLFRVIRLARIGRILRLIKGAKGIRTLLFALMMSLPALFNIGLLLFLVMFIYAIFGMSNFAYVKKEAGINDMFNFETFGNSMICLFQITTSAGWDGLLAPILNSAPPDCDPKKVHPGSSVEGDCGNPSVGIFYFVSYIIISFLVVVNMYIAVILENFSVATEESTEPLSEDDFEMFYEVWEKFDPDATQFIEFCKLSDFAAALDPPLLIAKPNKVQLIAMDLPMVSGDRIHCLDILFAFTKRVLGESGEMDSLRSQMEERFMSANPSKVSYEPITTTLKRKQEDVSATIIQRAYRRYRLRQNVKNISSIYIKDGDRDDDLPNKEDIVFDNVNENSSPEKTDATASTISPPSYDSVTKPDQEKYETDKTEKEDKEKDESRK

Compound: COc1cc(C(F)(F)F)ccc1-c1ncnc2cc(S(=O)(=O)Nc3nccs3)ccc12
- IC50 [1]: 2100 nM
- IC50 [2]: 7200 nM
- IC50 [3]: 130 nM
- Vd [4]: 1.5 L
- Cmax [5]: 3.4 µM
- Cp(f) [6]: 5.1 µM
- bioavailability [7]: 100%
- Cp(f) [8]: 0.76 µM
- IC50 [9]: 16000 nM
- Kp [10]: 0.008
- fraction unbound at 5 µM [11]: 0.014
- IC50 [12]: 7300 nM
- fraction unbound at 0.75 h, 5 µM [13]: 0.016
- concentration at 0.5 h [14]: 22 µM
- dose excreted at 24 h [15]: 4.7%
- clearance [16]: 0.217 mL/min/kg
- Ratio IC50 [17]: >100
- dose excreted at 24 h [18]: 0.6%
- CL free [19]: 17 mL/min/kg
- IC50 [20]: 3700 nM
- Tmax [21]: 2.3 h
- IC50 [22]: 180 nM
- IC50 [23]: > 30000 nM
- Activity [24]: Non-Toxic
- Cp(f) [25]: 0.11 µM
- IC50 [26]: 160 nM
- IC50 [27]: 9 nM
- IC50 [28]: 180 nM
- IC50 [29]: 160 nM
- concentration at 0.5 h [30]: 150 µM
- concentration at 0.5 h [31]: 3.1 µM
